# Results taken from ChEMBL document CHEMBL3526138, “Excretion and metabolism of milnacipran in humans after oral administration of milnacipran hydrochloride” (Drug Metab Dispos, 2012).
# What was measured:
# Homo sapiens [1] = assay: Total drug excretion in human at 100 mg, po up to 4 hrs by liquid scintillation counting analysis; format: ADME, organism-based; conditions: in vivo
# Outline: (§1)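 Mass balance after single oral 100 mg [14C] dose to healthy males: cumulative urinary plus fecal radioactivity (LSC; feces combusted first) as % of dose per subject, urine and feces collected in timed intervals to 120 h.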
# Plasma = assay: Drug recovery in human plasma at 100 mg, po by HPLC analysis; format: ADME, organism-based; conditions: in vivo
# Outline: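 Pooled plasma extracted for metabolite profiling; recovery of radioactivity through sample processing and through Phenyl-Hexyl HPLC column (0.5-min fractions counted by LSC) expressed as % of plasma or sample radioactivity.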
# Homo sapiens [2] = assay: Total drug excretion in human at 100 mg, po up to 24 hrs by liquid scintillation counting analysis; format: ADME, organism-based; conditions: in vivo; outline: as §1
# [3] = Drug excretion in human urine at 100 mg, po up to 96 hrs by liquid scintillation counting analysis; format: ADME, organism-based; conditions: in vivo
# Outline: (§2)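 Urine pooled at 0-4, 4-8, 8-12, 12-24 h, then daily intervals to 120 h after single oral 100 mg [14C] milnacipran hydrochloride; frozen -80°C and counted by LSC. Excreted amount = concentration × volume, given as % of dosed radioactivity, summed cumulatively per subject.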
# [4] = Drug excretion in mouse urine at 100 mg/kg, po; format: ADME, organism-based; parameters: dose 100 mg/kg, route oral; conditions: read-out: Drug excretion
# [5] = Drug excretion in human urine at 100 mg, po up to 4 hrs by liquid scintillation counting analysis; format: ADME, organism-based; conditions: in vivo; outline: as §2
# Homo sapiens [6] = assay: AUC (0 to t) in human assessed as radioactivity at 100 mg, po by liquid scintillation counting analysis; format: ADME, organism-based, Plasma; conditions: in vivo
# Outline: (§3)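 Healthy males given single oral [14C] milnacipran hydrochloride (100 μCi; 1 μCi/mg) after breakfast. Blood drawn into chilled K3EDTA tubes pre-dose to 120 h, plasma spun ≥2,500 g 10 min 4°C and frozen -80°C. Radioactivity counted by LSC for 5 min, converted to ng equivalent/mL via specific activity. Parameters by non-compartmental analysis; subjects without emesis.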
# [7] = Drug excretion in human feces at 100 mg, po up to 24 hrs by liquid scintillation counting analysis; format: ADME, organism-based; conditions: in vivo
# Outline: (§4)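 Feces pooled into 24-h collections to 120 h after oral 100 mg [14C] dose, frozen -80°C, homogenised in water. Triplicate weighed aliquots combusted in sample oxidizer, counted by LSC 5 min. Excreted amount = concentration × sample weight, expressed as % of dosed radioactivity and summed cumulatively per subject.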
# [8] = Drug excretion in monkey urine at 60 mg/kg, po; format: ADME, organism-based, Macaca mulatta; parameters: dose 60 mg/kg, route oral; conditions: rhesus monkey, read-out: Drug excretion
# Homo sapiens [9] = assay: Total drug excretion in human at 100 mg, po up to 96 hrs by liquid scintillation counting analysis; format: ADME, organism-based; conditions: in vivo; outline: as §1
# Homo sapiens [10] = assay: Total drug excretion in human at 100 mg, po up to 120 hrs by liquid scintillation counting analysis; format: ADME, organism-based; conditions: in vivo; outline: as §1
# [11] = Drug excretion in human urine at 100 mg, po up to 48 hrs by liquid scintillation counting analysis; format: ADME, organism-based; conditions: in vivo; outline: as §2
# [12] = Drug excretion in human urine at 100 mg, po up to 144 hrs by liquid scintillation counting analysis; format: ADME, organism-based; conditions: in vivo
# [13] = Drug excretion in human feces at 100 mg, po up to 72 hrs by liquid scintillation counting analysis; format: ADME, organism-based; conditions: in vivo; outline: as §4
# [14] = Drug excretion in human feces at 100 mg, po up to 96 hrs by liquid scintillation counting analysis; format: ADME, organism-based; conditions: in vivo; outline: as §4
# Homo sapiens [15] = assay: Total drug excretion in human at 100 mg, po up to 8 hrs by liquid scintillation counting analysis; format: ADME, organism-based; conditions: in vivo; outline: as §1
# [16] = Drug excretion in human urine at 100 mg, po up to 24 hrs by liquid scintillation counting analysis; format: ADME, organism-based; conditions: in vivo; outline: as §2
# Homo sapiens [17] = assay: Cmax in human assessed as radioactivity at 100 mg, po by liquid scintillation counting analysis; format: ADME, organism-based; parameters: dose 100 mg, route oral; conditions: in vivo; outline: as §3
# [18] = Drug excretion in human urine at 100 mg, po up to 120 hrs by liquid scintillation counting analysis; format: ADME, organism-based; conditions: in vivo; outline: as §2
# Homo sapiens [19] = assay: Total drug excretion in human at 100 mg, po up to 72 hrs by liquid scintillation counting analysis; format: ADME, organism-based; conditions: in vivo; outline: as §1
# [20] = Drug excretion in rat urine at 100 mg/kg, po; format: ADME, organism-based; parameters: dose 100 mg/kg, route oral; conditions: read-out: Drug excretion
# Homo sapiens [21] = assay: Tmax in human assessed as radioactivity at 100 mg, po by liquid scintillation counting analysis; format: ADME, organism-based; conditions: in vivo; outline: as §3
# [22] = Drug excretion in human feces at 100 mg, po up to 120 hrs by liquid scintillation counting analysis; format: ADME, organism-based; conditions: in vivo; outline: as §4
# [23] = Drug excretion in human feces at 100 mg, po up to 48 hrs by liquid scintillation counting analysis; format: ADME, organism-based; conditions: in vivo; outline: as §4
# Homo sapiens [24] = assay: AUC (0 to infinity) in human assessed as radioactivity at 100 mg, po by liquid scintillation counting analysis; format: ADME, organism-based, Plasma; parameters: dose 100 mg, route oral, time infinity; conditions: in vivo; outline: as §3
# [25] = Drug excretion in human urine at 100 mg, po up to 72 hrs by liquid scintillation counting analysis; format: ADME, organism-based; conditions: in vivo; outline: as §2
# [26] = Drug excretion in human feces at 100 mg, po up to 144 hrs by liquid scintillation counting analysis; format: ADME, organism-based; conditions: in vivo
# Homo sapiens [27] = assay: Total drug excretion in human at 100 mg, po up to 12 hrs by liquid scintillation counting analysis; format: ADME, organism-based; conditions: in vivo; outline: as §1
# [28] = Drug excretion in human urine at 100 mg, po up to 8 hrs by liquid scintillation counting analysis; format: ADME, organism-based; conditions: in vivo; outline: as §2
# Homo sapiens [29] = assay: Total drug excretion in human at 100 mg, po up to 144 hrs by liquid scintillation counting analysis; format: ADME, organism-based; conditions: in vivo
# [30] = Drug excretion in human urine at 100 mg, po up to 12 hrs by liquid scintillation counting analysis; format: ADME, organism-based; conditions: in vivo; outline: as §2
# Homo sapiens [31] = assay: Total drug excretion in human at 100 mg, po up to 48 hrs by liquid scintillation counting analysis; format: ADME, organism-based; conditions: in vivo; outline: as §1
# Homo sapiens [32] = assay: Half life in human assessed as radioactivity at 100 mg, po by liquid scintillation counting analysis; format: ADME, organism-based; conditions: in vivo; outline: as §3
smiles,measurement,setting,value
CCN(CC)[14C](=O)C1(c2ccccc2)CC1CN.Cl (stereo not drawn),Drug excretion,Homo sapiens [1],24.8%
same,Drug recovery,Plasma,99.1%
same,Drug excretion,Homo sapiens [2],79.6%
same,Drug excretion,[3],92.8%
same,dose excreted,[4],63%
same,Drug excretion,[5],24.8%
same,AUCt,Homo sapiens [6],6446.3 ng.Eq.hr/ml
same,Drug excretion,[7],0.407%
same,dose excreted,[8],40%
same,Drug excretion,Homo sapiens [9],96.5%
same,Drug excretion,Homo sapiens [10],96.8%
same,Drug excretion,[11],89.3%
same,Drug excretion,[12],93.3%
same,Drug excretion,[13],3.27%
same,Drug excretion,[14],3.62%
same,Drug excretion,Homo sapiens [15],48.5%
same,Drug excretion,[16],79.4%
same,Cmax,Homo sapiens [17],679 ng.Eq/ml
same,Drug excretion,[18],93.1%
same,Drug excretion,Homo sapiens [19],95.4%
same,dose excreted,[20],63%
same,Tmax,Homo sapiens [21],4.3 h
same,Drug excretion,[22],3.65%
same,Drug excretion,[23],2.83%
same,AUC,Homo sapiens [24],7325.3 ng.Eq.hr/ml
same,Drug excretion,[25],92.1%
same,Drug excretion,[26],3.65%
same,Drug excretion,Homo sapiens [27],60.8%
same,Drug excretion,[28],48.5%
same,Drug excretion,Homo sapiens [29],96.9%
same,Drug excretion,[30],60.8%
same,Drug excretion,Homo sapiens [31],92.2%
same,t1/2,Homo sapiens [32],7.7 h
